From PubChem
Only some compounds are listed: those with a hit (about 3.7% of all), similar ones and a draw of the others.
KCNK9 inh: blocks the human KCNK9 two-pore domain potassium channel | B-score at 10 µM | HEK293 KCNK9, FluxOR thallium flux fluorescence; active compounds read low | Q9NPC2 | AID 488922 | 310,000 compounds, 1.2% hits;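 active = ratio B-score over 3 SD below the library mean, with starting fluorescence within 5 SD of its mean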;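 also: negative B-score means less thallium flux so channel inhibition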
hERG protect: hERG (human) protection from proarrhythmic block; 310,000 compounds, 0.51% hits; CHO-hERG, FluxOR thallium flux, dofetilide IC70 present; Q12809; activation (rescue from dofetilide block), less the hit threshold, % at 10 µM;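 active = activation above the mean of controls blocked by dofetilide plus 5 SD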;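 also: thallium influx through hERG after potassium depolarization seen as dye fluorescence rise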
Target sequence (Q12809 whole entry, looked up): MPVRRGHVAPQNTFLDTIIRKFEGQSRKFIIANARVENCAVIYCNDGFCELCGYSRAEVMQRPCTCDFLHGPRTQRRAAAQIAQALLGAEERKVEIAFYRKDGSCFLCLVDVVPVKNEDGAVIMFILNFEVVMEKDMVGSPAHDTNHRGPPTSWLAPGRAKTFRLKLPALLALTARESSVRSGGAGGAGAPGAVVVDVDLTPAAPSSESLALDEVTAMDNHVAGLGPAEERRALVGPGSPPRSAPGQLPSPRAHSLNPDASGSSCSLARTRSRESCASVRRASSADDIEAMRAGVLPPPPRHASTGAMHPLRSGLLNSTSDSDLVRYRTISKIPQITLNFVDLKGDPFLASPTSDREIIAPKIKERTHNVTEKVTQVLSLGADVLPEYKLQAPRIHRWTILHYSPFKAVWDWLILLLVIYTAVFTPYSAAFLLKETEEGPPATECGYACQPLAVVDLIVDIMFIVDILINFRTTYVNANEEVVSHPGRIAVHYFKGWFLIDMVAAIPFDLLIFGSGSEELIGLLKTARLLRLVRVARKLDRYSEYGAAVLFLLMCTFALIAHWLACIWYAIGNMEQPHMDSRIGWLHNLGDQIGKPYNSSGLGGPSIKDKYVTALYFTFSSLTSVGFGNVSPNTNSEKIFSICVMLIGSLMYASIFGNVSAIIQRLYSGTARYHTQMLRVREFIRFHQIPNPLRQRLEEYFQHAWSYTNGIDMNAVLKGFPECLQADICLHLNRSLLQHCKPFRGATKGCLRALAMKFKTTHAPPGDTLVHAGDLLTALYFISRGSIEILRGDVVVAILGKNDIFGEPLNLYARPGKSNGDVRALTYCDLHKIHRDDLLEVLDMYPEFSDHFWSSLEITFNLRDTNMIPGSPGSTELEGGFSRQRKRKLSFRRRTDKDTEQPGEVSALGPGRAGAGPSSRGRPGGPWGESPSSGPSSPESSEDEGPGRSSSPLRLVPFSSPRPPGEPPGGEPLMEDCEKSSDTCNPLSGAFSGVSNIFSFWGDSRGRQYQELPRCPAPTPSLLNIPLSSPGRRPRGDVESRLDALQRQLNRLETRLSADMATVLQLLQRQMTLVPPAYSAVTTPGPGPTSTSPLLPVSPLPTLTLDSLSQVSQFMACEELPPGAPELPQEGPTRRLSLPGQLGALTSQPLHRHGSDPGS
KCNQ1 act: potentiators or activators of human KCNQ1 potassium channel; P51787; CHO-K1 KCNQ1, thallium flux FluxOR fluorescence; active compounds read high; B-score at 10 µM; 310,000 compounds, 0.35% hits;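 active = fluorescence ratio B-score, a plate-corrected score, at least three library SD, with initial intensity B-score within 5 SD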
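System: Stable KCNQ1 CHO-K1 line | Incubation: 90 min dye loading and 20 min compound exposure, both at room temperature | Measure: Ratio B score | Medium: Assay buffer for compound exposure, DMSO matched across wells | Compound dosing: Single-concentration screen | Probe or stimulus: K+/Tl+ depolarizing stimulus | Measured by: Kinetic FluxOR fluorescence, 10 s baseline plus 110 s post-stimulus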
KCNK3 inh: human KCNK3 channel inhibition, primary screen; O14649; CHO-KCNK3 thallium flux, FluxOR fluorescence; active compounds read low; B-score at 10 µM; 340,000 compounds, 0.84% hits; AID 602410;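 active = B-score under library mean minus 4 SD, starting fluorescence ratio at most library mean plus 5 SD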;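 also: more negative B-score means stronger inhibition of thallium flux through KCNK3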
KCNQ1 inh: blocks the human KCNQ1 potassium channel; P51787; CHO-K1 KCNQ1, FluxOR thallium flux fluorescence; active compounds read high; B-score at 10 µM; 310,000 compounds, 1.3% hits;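 active = compounds whose thallium flux B-score, printed positive for inhibition, exceeds three library SD while starting fluorescence stays within three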;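 also: channel opened by potassium depolarization with thallium stimulus after 20 min compound exposure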
Kir21 block: inhibitors of mouse Kir2.1 inward-rectifier potassium channel | P35561 | HEK293-Kir2.1, FluxOR thallium flux fluorescence; active compounds read low | B-score at 10 µM | 310,000 compounds, 0.85% hits | AID 1672;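 active = fluorescence ratio B-score at or below minus 3 SD of library scores, with starting-brightness B-score within 2 SD, cut at about -4.2 in these data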;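 also: channel flux triggered by added potassium and thallium sulfate stimulus; B-score of peak minus minimum fluorescence over baseline after thallium stimulus; more negative B-score means stronger Kir2.1 block with less thallium influx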
Starred values were filed as active, the others as inactive; i = inactive; · = no result given.

SMILES | KCNK9 inh | hERG protect | KCNQ1 act | KCNK3 inh | KCNQ1 inh | Kir21 block
COc1ccc(OC(C)C(=O)NC2CCCCCC2)cc1 (configuration not stated) | i | -5 | i | i | i | -1.5
COc1ccc(Br)cc1C(=O)NC(=S)Nc1c(C)n(C)n(-c2ccccc2)c1=O | i | 4.8* | i | i | i | 0.84
CSc1ncc(C(=O)Nc2ccccc2Cl)c(C)n1 | i | -4 | 13* | i | i | 0.58
CCOC(=O)Nc1nnc(-c2ccccc2OC)s1 | i | -4 | i | i | i | -1
O=C(C=Cc1cccc(O)c1)c1ccccc1O | · | · | · | -9.9* | · | ·
C=CCNC(=S)N(CC)c1cccc2ccccc12 | i | -4 | i | i | i | -5.3*
CCCCOc1ccccc1N | i | 5.9* | i | i | i | 0.32
COc1ccc(C)cc1NC(=O)C(OC(=O)Cn1cnc2c1c(=O)n(C)c(=O)n2C)c1ccccc1 (configuration not stated) | i | -15 | i | i | i | 1.6
COc1cc(C(=O)N2CCN(C/C=C/c3ccccc3)CC2)cc(OC)c1OC | i | -12 | i | i | i | -0.74
Cc1ccccc1NC(=S)N1CCCN(Cc2ccc(F)cc2)C1 | i | -10 | i | i | i | -4.5*
COc1ccc(/C=C2\CN(Cc3ccccc3)C/C(=C\c3ccc(OC)cc3OC)C2=O)c(OC)c1 | i | -22 | i | i | i | -0.68
CC1(C)CC(c2nc(-c3ccc([N+](=O)[O-])cc3)cs2)CCO1 (configuration not stated) | i | -22 | i | i | 7* | -1.2
CS(=O)(=O)C1=NSC2=NC(=O)/C(=C\c3cccn3-c3ccc(Cl)cc3)C(=N)N21 | i | -16 | i | i | 7* | -1.1
COC(=O)Cn1c(O)c(N=NC(=O)CNC(=O)c2ccncc2)c2ccccc21 | i | -5 | i | i | i | 0.52
CCOC(=O)C1=C(C)NC(C)=C(C(=O)OCC)C1c1ccc(C)o1 | i | -3 | i | i | i | -0.67
CC(C)(C)C1(O)CC(C(F)(F)F)=NN1C(=O)Cc1ccc([N+](=O)[O-])cc1 (configuration not stated) | i | -2 | 12* | i | i | -0.33
O=C(Nc1ccncc1)c1cc2ccccc2cc1O | i | -16 | i | i | i | -0.85
COC(=O)C1=C(C)N(Cc2ccccc2)C(=NCc2cc(OC)c(OC)c(OC)c2)N[C@H]1c1cccc(F)c1 | i | -7 | i | i | i | -5.2*
S=C(NCCC(c1ccccc1)c1ccccc1)Nc1ccccc1Cl | i | -16 | i | i | 12* | -0.91
CCOC(=O)CNC(=O)CSc1nc(Cc2cccs2)nc2ccccc12 | i | 5.2* | i | i | i | -2.8
COc1cccc(C(=O)NNC(=O)C(=O)Nc2ccc(C)c(Cl)c2)c1 | i | 31* | 35* | i | i | -0.02
COc1ccc2c(c1OC)C(=O)N1C2SC(C)(C)[C@H]1C(=O)NC(C)C (some centres not stated) | i | -5 | i | i | i | 0.56
CC(C)(C)NC(=O)C(=O)NNC(=O)c1cccc(Br)c1 | i | 23* | 18* | i | i | 1.9
O=c1oc2cc(O)ccc2c2c1CCCC2 | i | -24 | i | i | i | -6.5*
Cc1ccc(S(=O)(=O)CC(=O)Nc2nc(-c3ccccc3)cs2)cc1 | i | -8 | i | i | 6* | 0.85
SMILES | KCNK9 inh | hERG protect | KCNQ1 act | KCNK3 inh | KCNQ1 inh | Kir21 block
CCCCN(C(=O)c1ccco1)C1CCS(=O)(=O)C1 (configuration not stated) | i | -8 | i | i | i | 0.31
O=c1oc(-c2ccccc2)nc2c1C1(CCCCC1)Cc1ccccc1-2 | i | -8 | i | i | i | -0.03
COc1ccc(C(=O)NCCS(=O)(=O)NC(C)c2ccccc2)cc1 (configuration not stated) | i | -5 | i | i | i | 1
Cc1ccccc1-c1cc(C(=O)NCc2ccc3c(c2)OCO3)nn1CC1CC(c2cccc([N+](=O)[O-])c2)=NO1 (configuration not stated) | · | · | · | i | · | ·
Cc1cc(=O)oc2cc(OC(C(=O)O)c3ccccc3)ccc12 (configuration not stated) | i | 6.7* | i | i | i | -0.63
COc1ccc(OCC(=O)NC(=S)Nc2ccc(N3CCOCC3)c(Cl)c2)cc1 | i | -9 | 13* | i | i | -0.05
Cc1ccc(-c2cc(C(=O)N3CCCc4ccccc43)c3ccccc3n2)cc1 | i | -5 | i | i | i | 2.1
Cc1ccc2nc(/C(C#N)=C\c3cc(C)n(-c4cccc([N+](=O)[O-])c4)c3C)[nH]c2c1 | i | -12 | i | i | 8* | -1.3
Cc1cc(C)n(CC(O)COc2ccc(Cl)cc2Cl)n1 (configuration not stated) | i | -1 | i | i | i | 0.71
CC(C)C[C@H]1C(=O)N2CCC[C@H]2[C@]2(O)O[C@](NC(=O)[C@@H]3C=C4c5cccc6[nH]c(Br)c(c56)CC4N(C)C3)(C(C)C)C(=O)N12 (some centres not stated) | i | -10 | i | i | 6* | 1.6
O=C(N=C1SC2CS(=O)(=O)CC2N1c1ccc(Br)cc1)C1CCCO1 (configuration not stated) | i | -5 | i | i | i | -0.04
CC1=CC(=O)N(c2cccc(C(F)(F)F)c2)C1c1ccc(Cl)cc1 (configuration not stated) | -7.7* | -12 | i | i | i | -1.8
O=C(NC(=S)N(CCCCO)C1CCCCC1)c1sc2ccccc2c1Cl | i | 18* | 31* | i | i | -2.3
Cc1sc2nc(CN3CCOCC3)[nH]c(=S)c2c1C | i | 52* | 43* | i | i | -0.03
N=c1n(Cc2ccccc2Cl)c2ccccc2n1CC(O)c1ccco1 (configuration not stated) | i | -11 | i | i | i | -5.2*
COc1ccc(S(=O)(=O)NN(C)c2ncc(C(F)(F)F)cc2Cl)cc1 | i | -3 | i | i | i | -8*
CS(=O)(=O)N(CC(=O)N1CCCC1)c1cc(C(F)(F)F)ccc1Cl | i | -20 | i | i | i | 0.42
Cc1ccccc1NS(=O)(=O)c1cc2c3c(c1)C(C)C(=O)N3CCC2 (configuration not stated) | i | -5 | i | i | i | -0.53
N#Cc1nc(COc2ccccc2F)oc1N1CCCCCC1 | · | · | · | i | · | ·
CC(C)(C)c1ccc(OCCCC(=O)NNC(=O)c2ccccc2O)cc1 | i | -28 | i | i | 8* | -0.01
CN(C)CCOC(C1CCCCC1)C1CCCCC1 | i | -8 | i | i | i | -4.6*
CCc1nc2ccccc2c(=O)n1NC(=O)c1c(O)c2ccccc2n(CC)c1=O | i | 37* | i | i | i | -1.5
CC(=O)OCc1nc2ccccc2s1 | i | -6 | i | i | i | 0.8
COc1ccc(NC(=O)C(c2ccc(OC)cc2)N(C)C(=O)CC2NC(=O)NC2=O)cc1 (configuration not stated) | i | -8 | i | i | i | -0.06
O=C(NCCc1ccccc1)C(=O)NCC1CCNCC1 | i | 4.6* | i | · | i | 0.27
